Compounds with a hit are over-represented: about 3.1% of the library has one in this group of screens.
MEKK2 WT-MEK5 = raises or lowers MEK5 binding to wildtype human MEKK2 PB1 domain. Q9Y2U5. bead flow cytometry, Alexa488-MEK5 binding to MEKK2 WT; actives lie on both sides. binding response (% of control), % at 10 µM. 1.1% of 290,000 active; in the data active = binding response below about 67% or above about 130%; inconclusive = no clear call, values can overlap the other calls; inactive = in between
MEKK2mut PB1 HTS = signal of MEK5 binding to mutant human MEKK2 PB1 domain | 0.35% of 290,000 active | percent response, % at 10 µM | bead flow cytometry, Alexa488-MEK5 binding to MEKK2 mutant; in the data active = percent response above about 24%, passing the limit was not always enough
PREPL inh = inhibitors of human prolyl oligopeptidase-like enzyme PREPL; 0.68% of 320,000 active; recombinant PREPL, fluorescence polarization activity-based probe; Q4J6C6; inhibition, % at 5.96 µM; in the data active = inhibition above about 43%;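 note: 0% = enzyme with DMSO and 100% = wells lacking enzyme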
Apaf-1 inh = blocks human Apaf-1 apoptosome activity; O14727; reconstituted apoptosome caspase-3 activity, DEVD-Rh110 fluorescence; inhibition, % at 20 µM; 0.71% of 330,000 active; AID 489030; active = inhibition of at least 40% at 20 µM;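 note: plate controls were DMSO wells for no effect and DEVD-CHO caspase inhibitor wells for full effect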
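Material: reconstituted apoptosome with Apaf-1, cytochrome c, caspase-9, procaspase-3, dATP. Technique: Rh110 fluorescence intensity. Buffer or medium: pH 7.5 Hepes buffer with CHAPS, BSA, DTT. Times: 30 min plus 50 min, RT.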
MEKK3 PB1 HTS = raises or lowers MEK5 binding to the human MEKK3 PB1 domain; AID 1529; Q99759; bead-based flow cytometry, Alexa488-MEK5 binding to MEKK3; actives lie on both sides; 0 = blocked by unlabeled MEK5, 100 = vehicle; 1.4% of 290,000 active; binding response (% of control), % at 10 µM;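 active = binding response more than 3 SD above or below the average of its plate-row segment, actives on both sides; inconclusive = wells at one plate position flagged as instrument error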;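 note: Alexa488 bead fluorescence after subtracting the streptavidin-only scavenger bead signal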
Target sequence (Q99759 whole entry, looked up, the tested form may be a part): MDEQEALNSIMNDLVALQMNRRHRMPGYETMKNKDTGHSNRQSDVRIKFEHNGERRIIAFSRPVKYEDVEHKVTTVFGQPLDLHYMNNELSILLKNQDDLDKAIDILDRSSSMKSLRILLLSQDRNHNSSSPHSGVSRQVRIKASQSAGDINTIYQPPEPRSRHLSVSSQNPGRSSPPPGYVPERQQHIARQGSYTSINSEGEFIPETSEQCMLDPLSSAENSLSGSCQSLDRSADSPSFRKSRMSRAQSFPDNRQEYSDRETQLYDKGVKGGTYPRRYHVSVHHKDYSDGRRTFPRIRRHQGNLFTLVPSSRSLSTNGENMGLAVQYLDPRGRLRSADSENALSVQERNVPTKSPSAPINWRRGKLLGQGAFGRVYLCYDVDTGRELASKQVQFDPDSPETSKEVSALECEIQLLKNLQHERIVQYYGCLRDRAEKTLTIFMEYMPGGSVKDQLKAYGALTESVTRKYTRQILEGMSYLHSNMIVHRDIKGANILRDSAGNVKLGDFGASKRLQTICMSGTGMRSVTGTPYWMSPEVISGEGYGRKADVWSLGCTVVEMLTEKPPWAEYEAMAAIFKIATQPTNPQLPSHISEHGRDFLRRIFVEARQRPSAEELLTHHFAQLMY
UBC13 polyUb = inhibitors of human UBC13 polyubiquitin chain formation; TR-FRET; P61088; AID 485273; 0.47% of 330,000 active; inhibition, % at 20 µM; in the data active = inhibition above about 45%, passing the limit was not always enough; inconclusive = no clear call, values can overlap the other calls
Apaf-1 inh conf2 = Apaf-1 inhibition, single-dose confirmed | shares compounds with Apaf-1 inh | 25% of 1,800 active | reconstituted apoptosome, caspase-3 DEVD-Rh110 fluorescence | inhibition, % at 20 µM;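 active = mean inhibition of at least 40% at 20 µM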;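 note: plate controls were DMSO wells for no effect and DEVD-CHO caspase inhibitor control wells for full effect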
Rh110 quench = counter-screen for Apaf-1 inhibitors: fluorescence interference; shares compounds with Apaf-1 inh; AID 504615; Rh110 fluorescence interference, quenched caspase reaction; activation (fluorescence interference), % at 20 µM; 1,800 tested, under 10 active;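 active = signal rise of 40% or more at 20 µM, treated as a fluorescence artifact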
Apaf1 inh interf = shows fluorescence interference in the Apaf-1 inhibitor assay format; shares compounds with Apaf-1 inh; fluorescence interference counterscreen, Apaf-1 assay format; IC50, µM; 460 tested, under 10 active; AID 588538; call rule not given here
An asterisk follows results filed as active; ? = inconclusive; / = not tested or not shown.

SMILES | MEKK2 WT-MEK5 | MEKK2mut PB1 HTS | PREPL inh | Apaf-1 inh | MEKK3 PB1 HTS | UBC13 polyUb | Apaf-1 inh conf2 | Rh110 quench | others
O=C1C(=C(O)c2ccccc2)C(=O)c2ccccc21 | 102 | 3 | 5 | 41* | 103 | -35 | 13 | -7
COc1cccc(CN(C)C(=O)c2cc(S(=O)(=O)N3CCCCCC3)ccc2OC)c1 | / | / | 11 | 51* | / | 40 | 38 | 4
Cc1ccc(CNC(=O)C(=O)NCC2CCCN2S(=O)(=O)c2cccs2)cc1 (centres undefined) | / | / | -2 | 18 | / | 4 | / | /
O=C(Cc1ccccc1)NC(C(=O)O)C(O)c1ccc([N+](=O)[O-])cc1 (centres undefined) | 103 | 7 | 2 | -3 | 103 | 4 | / | /
Cc1nc(-c2ccc(F)cc2)c(CC(=O)N2CCN(S(=O)(=O)c3ccccc3Br)CC2)s1 | 104 | 1 | 5 | 40 | 103 | 8 | 40 | -5
Cc1ccc(C2=NN(CCC#N)C(=O)CO2)cc1 | 105 | 4 | -9 | 0 | 104 | 6 | / | /
O=[N+]([O-])c1ccccc1N/N=C/c1c[nH]c2ccccc12 | 111 | 4 | 36 | 1 | 110 | -71 | / | /
COc1cccc(CN(C)C(=O)c2ccc(C)c(S(=O)(=O)N3CCCCC3)c2)c1 | / | / | 2 | 40* | / | 25 | 40 | 11
Cc1cccnc1NC(=O)c1ccccc1-c1ccccc1C(=O)Nc1ncccc1C | 100 | 0 | 5 | 2 | 100 | -11 | / | /
COc1ccc2[nH]c3c(c2c1)CCN1C(=O)C(CC(=O)NCCN2CCOCC2)C[C@H](C(=O)N2CCOCC2)[C@@]31C (some centres undefined) | / | / | / | 7 | / | / | / | /
Cc1cc(C)c(NC(=O)Cn2c(=O)c3cccn3c3ccccc32)c(C)c1 | 102 | 3 | -3 | 1 | 102 | -8 | / | /
CC1=NN(c2ccc(C)cc2C)C(=O)C1C(c1ccccc1)C1C(=O)N(c2ccc(C)cc2C)N=C1C (centres undefined) | 104 | 14 | -2 | 67* | 104 | -42 | 30 | 5
CCCC(C(=O)NC(C)(C)C)N(Cc1ccc(F)cc1)C(=O)c1snc(C(N)=O)c1N (centres undefined) | 106 | 7 | -7 | -108 | 101 | 33 | / | /
C[C@H](CO)N1C[C@H](C)[C@@H](CN(C)CC2CCCCC2)Oc2c(NC(=O)CCC(F)(F)F)cccc2C1=O | / | / | 21 | 41* | / | 13 | 18 | 17
CC1CCCC(NC(=O)CN2CCN(S(=O)(=O)c3cccs3)CC2)C1C (centres undefined) | / | / | 4 | 3 | / | 10 | / | /
CCCCn1c(NC(=O)c2ccccc2Cl)c(C#N)c2nc3ccccc3nc21 | 76 | -5 | 38 | 93* | 85 | -23 | 59* | -1 | Apaf1 inh interf=>100
Cc1[nH]n(-c2ccccc2)c(=O)c1C(=O)c1ccccc1 | 90 | -33 | -7 | 61* | 83 | -51 | 18 | 10
Cc1ccc(CSCCNC(=O)c2ccc(NS(C)(=O)=O)cc2)cc1 | 104 | 1 | 7 | 4 | 102 | 2 | / | /
COc1cc(/C=C2\C(=O)ON=C2c2ccc(Cl)cc2)ccc1O | / | / | 2 | 13 | / | -53 | / | /
CC1(C)Cc2cccc(OCC(=O)N3CCN(c4cccc(C(F)(F)F)c4)CC3)c2O1 | / | / | 24 | 45* | / | 14 | 45* | 9 | Apaf1 inh interf=>100
O=C1/C(=C\c2ccc(-c3ccccc3[N+](=O)[O-])o2)C(c2ccccc2)=NN1c1ccccc1 | 90 | 1 | 3 | 44* | 92 | -39 | 23 | -9
CSc1nncc(/C(C)=N\Nc2cccc(C)c2)n1 | / | / | 11 | 61* | / | -18 | 10 | -5
O=C(Nc1sc2c(c1C(=O)NCCCO)CCCC2)c1ccccc1 | 103 | -1 | 4 | 26 | 98 | 17 | / | /
COc1ccc(N2CCN(C(=O)c3cc(S(=O)(=O)N4CCCCCC4)ccc3OC)CC2)cc1 | / | / | / | 14 | / | 0 | / | /
Cc1ccc2cccc(Oc3nnnn3-c3ccccc3)c2n1 | 105 | 2 | 21 | 15 | 105 | -4 | / | /
SMILES | MEKK2 WT-MEK5 | MEKK2mut PB1 HTS | PREPL inh | Apaf-1 inh | MEKK3 PB1 HTS | UBC13 polyUb | Apaf-1 inh conf2 | Rh110 quench | others
CCOC(=O)c1c(NC(=O)c2ccco2)n(C2CCCCC2)c2nc3ccccc3nc12 | 92 | -3 | 11 | 88* | 102 | -31 | 36 | 1
O=C(CSc1nnc(NC(=O)C2CC2)s1)NCc1ccc(F)cc1 | 102 | 2 | 7 | 4 | 102 | -4 | / | /
C#CCn1c(=O)cc(C)c2ccccc21 | 103 | 1 | 2 | -7 | 103 | 4 | / | /
O=C(NC1=C(Nc2ccc(Cl)cc2)C(=O)c2ccccc2C1=O)c1ccccc1 | 96 | -5 | 27 | 54* | 96 | -136 | 42* | -5 | Apaf1 inh interf=>100
CCCCCCCCCCCCOC(=O)C[N+](C)(C)C | 129 | 8 | 4 | 46* | 101 | 26 | 10 | 1
C=CCN1C=C2C(=O)C(C)(OC(=O)CCC(=O)OC)C(=O)C=C2C=C1C1CC1 (centres undefined) | 88 | 2 | 20 | 43* | 85 | -32 | 53* | 2 | Apaf1 inh interf=>100
COc1ccc(COC(=O)c2sc3nc4n(c(=O)c3c2C)CCC4)cc1 | / | / | -5 | 6 | / | 1 | / | /
CCOC(=O)/C(C#N)=C/c1cc2cc(C)c(C)cc2nc1Cl | 97 | 0 | 3 | -6 | 101 | 6 | / | /
O=C1CCCC2=C1C1(O)C(=O)c3ccccc3C1(O)O2 (centres undefined) | 101 | 1 | -5 | 92* | 102 | -26 | 72* | -1 | Apaf1 inh interf=>100
CN1/C(=N\O)c2cccc3cccc1c23 | 94 | -4 | 11 | 86* | 97 | 0 | 20 | 0
O=C1C(=O)c2ccccc2C([O-])=C1[n+]1ccccc1 | 92 | -14 | -2 | 32 | 91 | -12 | / | /
COc1ccc(-c2nnnn2C)cc1S(=O)(=O)Nc1ccc(C)cc1C | 106 | 9 | 1 | -8 | 104 | 0 | / | /
COc1ccc(-c2sc3cc4c(cc3c2-c2ccc(OCCN3CCCCC3)cc2)OCO4)cc1 | / | / | / | 59* | / | / | 6 | 9
COc1cccc2c1C(=O)C=C(C)C2=O | 94 | -2 | 3 | 56* | 92 | -41 | 65* | 5 | Apaf1 inh interf=>100
